In the library only some 2.9% were active in any assay of this set; here they are far more common.
CHO-K1 Ca antag – nonselective inhibitor or artifact in parental CHO-K1 cells; ATP-induced calcium, Fluo-8 fluorescence; inhibition, % at 3 µM; hit rate 0.6% among 360,000; AID 602250;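 active = inhibition above a per-plate cutoff, the plate's mean sample inhibition plus 3 SD, cut at about 24% in these data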;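 also: 0% = DMSO plus EC80 ATP and 100% = DMSO alone without ATP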
OX1R antag-1 – blocks the human orexin 1 receptor. O43613. OX1R-expressing cells, FRET antagonist read-out. inhibition, % at 6.6 µM. hit rate 1.8% among 330,000. AID 485270; in the data active = inhibition mostly above about 38%, no sharp cut-off; inactive = mostly below about 40%;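 also: 0% = agonist challenge alone and 100% = reference antagonist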
Target sequence (O43613 whole entry, looked up): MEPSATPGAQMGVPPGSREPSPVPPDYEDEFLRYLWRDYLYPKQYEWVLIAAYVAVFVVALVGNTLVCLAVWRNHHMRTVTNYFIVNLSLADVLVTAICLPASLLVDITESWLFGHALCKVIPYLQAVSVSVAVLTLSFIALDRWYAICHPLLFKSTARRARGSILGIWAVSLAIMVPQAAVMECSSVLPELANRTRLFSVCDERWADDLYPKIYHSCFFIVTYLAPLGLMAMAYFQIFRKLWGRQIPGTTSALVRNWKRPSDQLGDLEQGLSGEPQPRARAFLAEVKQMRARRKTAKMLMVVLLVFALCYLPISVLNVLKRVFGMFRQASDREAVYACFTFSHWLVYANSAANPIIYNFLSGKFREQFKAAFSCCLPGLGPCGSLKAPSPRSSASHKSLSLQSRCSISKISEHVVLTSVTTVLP
CHO-K1 Ca PAM – M1 PAM counterscreen hit in parental CHO-K1 cells. ATP EC20, Fluo-8 calcium fluorescence; 0% at ATP EC20, 100% at ATP max. activation, % at 3 µM. hit rate 0.02% among 360,000;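 active = activation above the run cutoff, the mean activation of all test compounds plus 3 SD, cut at about 40% in these data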;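 also: peak over basal fluorescence ratio in a 140 s read after ATP addition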
OX1R antag-2 – antagonists of human orexin 1 receptor. O43613. CHO/OX1R cells, Fluo-8 calcium fluorescence, orexin A. inhibition, % at 5 µM. hit rate 0.43% among 330,000. AID 434989;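 active = inhibition above its plate's threshold, mean inhibition of all tested compounds on the plate plus 3 SD, cut at about 37% in these data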;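 also: 0% = orexin A challenge wells and 100% = SB-334867-A antagonist wells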
CHO parental Ca – counter-screen for OX1R antagonists: effect in parental CHO cells; parental CHO-K1, ATP-induced calcium, Fluo-8 fluorescence; inhibition, % at 5.6 µM; hit rate 0.63% among 330,000; AID 463079;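 active = inhibition above that plate's mean sample inhibition plus 3 SD, cut at about 26% in these data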;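 also: 0% = ATP-challenged DMSO wells and 100% = DMSO wells without ATP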
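Assay system: parental CHO cells; Read-out basis: percent inhibition of ATP-evoked calcium rise, normalized to controls; Benchmarks: ATP and no-ATP DMSO wells; Compound dosing: single nominal dose of 5.6 µM per compound; Signal: Fluo-8 calcium dye fluorescence; Also added: ATP as calcium-mobilizing challenge; Repeats: singlicate.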
CHO-K1 Ca ag – nonselective activator or artifact in parental CHO-K1 cells; Fluo-8 calcium fluorescence; scaled to maximal ATP response, vehicle zero; AID 602248; activation, % at 3 µM; hit rate 0.48% among 360,000; in the data active = activation above about 15%;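 also: untransfected CHO-K1 host cells lacking M1 receptor as counterscreen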
The depositor's hits bear a star.

`CCCCn1c(N)c(N(CC(C)C)C(=O)CCCc2cccs2)c(=O)[nH]c1=O` gave CHO-K1 Ca antag 26*, OX1R antag-1 7, CHO-K1 Ca PAM -19, OX1R antag-2 -29, CHO parental Ca -18 and CHO-K1 Ca ag -1.
`CCCCOc1ccc(S(=O)(=O)NNC(=O)c2cc3ccccc3o2)cc1` gave CHO-K1 Ca antag 2, OX1R antag-1 9, CHO-K1 Ca PAM -2, OX1R antag-2 -31, CHO parental Ca -27 and CHO-K1 Ca ag 3.
`COC(=O)c1c(-c2ccc(OC)cc2)sc2cc3c(cc12)OCO3` gave CHO-K1 Ca antag -2, OX1R antag-1 -4, CHO-K1 Ca PAM 6, OX1R antag-2 -27, CHO parental Ca -20 and CHO-K1 Ca ag 1.
Screening Cc1ccc(S(=O)(=O)N(Cc2ccccc2F)C(=O)N2CCN(C)CC2)cc1 returned CHO-K1 Ca antag -2, OX1R antag-1 6, CHO-K1 Ca PAM -6, OX1R antag-2 -4, CHO parental Ca -4 and CHO-K1 Ca ag 5.
O=C(OCC(=O)N1CCCCC1)c1ccc2c(c1)C(=O)N(Cc1ccco1)C2=O was read as CHO-K1 Ca antag -3, OX1R antag-1 33*, CHO-K1 Ca PAM -4, OX1R antag-2 -7, CHO parental Ca -16 and CHO-K1 Ca ag 1.
For CCC(=O)Nc1cccc(C(=O)N(Cc2ccccc2)Cc2ccccc2)c1 the results were CHO-K1 Ca antag 5, CHO-K1 Ca PAM -13 and CHO-K1 Ca ag 3.
O=C1C(=O)c2c(C(=O)c3ccccc3)coc2-c2ccccc21 was read as CHO-K1 Ca antag -7, OX1R antag-1 53*, CHO-K1 Ca PAM 21, OX1R antag-2 -1, CHO parental Ca -22 and CHO-K1 Ca ag 2.
Screening Cc1ccc(-n2c(SCC(=O)N3CC(=O)Nc4ccccc43)nc3ccccc3c2=O)cc1C returned CHO-K1 Ca antag -7, OX1R antag-1 72*, CHO-K1 Ca PAM 28, OX1R antag-2 15, CHO parental Ca 9 and CHO-K1 Ca ag 4.
COc1cc(CNCCO)cc(Cl)c1OCc1ccc(Cl)cc1Cl was read as CHO-K1 Ca antag 1, OX1R antag-1 8, CHO-K1 Ca PAM 22, OX1R antag-2 24, CHO parental Ca 3 and CHO-K1 Ca ag 4.
CC(Oc1ccc(Cl)cc1Cl)c1nc(-c2ccc(NC(=O)c3ccncc3)cc2)no1 (centres undefined) was read as CHO-K1 Ca antag 3, OX1R antag-1 15, CHO-K1 Ca PAM 9, OX1R antag-2 8, CHO parental Ca 43* and CHO-K1 Ca ag 5.
For Cn1ccnc1C(O)c1ccccc1 (centres undefined) the results were CHO-K1 Ca antag -7, OX1R antag-1 14, CHO-K1 Ca PAM 22, OX1R antag-2 -3, CHO parental Ca 2 and CHO-K1 Ca ag 0.
Screening CC(C)c1cc(-c2cc(C(=O)NCc3ccccc3)on2)nc(NCC2CC2)n1 returned CHO-K1 Ca antag 14, OX1R antag-1 1, CHO-K1 Ca PAM -13, OX1R antag-2 62*, CHO parental Ca 44* and CHO-K1 Ca ag 9.
Screening Cc1noc(C)c1C(c1ccccc1)S(=O)(=O)c1ccccc1 (centres undefined) returned CHO-K1 Ca antag 28*, OX1R antag-1 10, CHO-K1 Ca PAM -11, OX1R antag-2 -19, CHO parental Ca -14 and CHO-K1 Ca ag 0.
`NC(=O)[C@@H]1CCCNc2c(I)cc([N+](=O)[O-])cc2C(=O)N[C@@H](CCC(=O)O)C(=O)N[C@@H](CO)C(=O)N1` gave CHO-K1 Ca antag -21, OX1R antag-1 67*, CHO-K1 Ca PAM 20, OX1R antag-2 -8, CHO parental Ca -9 and CHO-K1 Ca ag 1.
CS(=O)(=O)NCCCNc1ccc(Cl)cc1[N+](=O)[O-] was read as CHO-K1 Ca antag 0, OX1R antag-1 43*, CHO-K1 Ca PAM -4, OX1R antag-2 -8, CHO parental Ca -7 and CHO-K1 Ca ag 1.
Screening CN(C(=O)CS(=O)(=O)c1cn(CC(=O)N2CCCC2)c2ccccc12)c1ccccc1 returned CHO-K1 Ca antag -5, OX1R antag-1 13, CHO-K1 Ca PAM 2, OX1R antag-2 -17, CHO parental Ca -16 and CHO-K1 Ca ag 0.
Screening O=[N+]([O-])c1cc(-c2nc(-c3ccncc3)no2)ccc1Cl returned CHO-K1 Ca antag 7, OX1R antag-1 59, CHO-K1 Ca PAM -8, OX1R antag-2 -2, CHO parental Ca 3 and CHO-K1 Ca ag 0.
`COCCN(CCOC)S(=O)(=O)c1ccc(C(=O)NCCCN2CCOCC2)cc1` gave CHO-K1 Ca antag -9, OX1R antag-1 13, CHO-K1 Ca PAM 9, OX1R antag-2 42, CHO parental Ca 56* and CHO-K1 Ca ag 0.

Compound activity deposited in PubChem BioAssay by The Scripps Research Institute Molecular Screening Center.
